We go through one compound from article PMC12824664 (Blood, 2025).

The test system of assay [1] is relapsed/refractory chronic lymphocytic leukemia. In words: Phase 1/2 BRUIN trial, pirtobrutinib monotherapy, response per iwCLL 2018. Format: in vivo, human. In short, it runs like this:
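Relapsed/refractory CLL patients pretreated with covalent BTK inhibitors received test compound monotherapy in a multicenter phase 1/2 trial. Response followed iwCLL 2018 criteria, with data cutoff 5 May 2023. ORR was the proportion with best response of partial response with lymphocytosis or better, with 2-sided 95% CI from the exact binomial. PBMCs at baseline and progression underwent targeted NGS; a more sensitive assay had 0.5% VAF LoD.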

For another assay, the target named is wild type BTK (Homo sapiens, UniProt Q06187). Briefly: biochemical. In kind it is binding. As to conditions: read-out: residence time t1/2.
wild type BTK, sequence (Q06187 whole entry): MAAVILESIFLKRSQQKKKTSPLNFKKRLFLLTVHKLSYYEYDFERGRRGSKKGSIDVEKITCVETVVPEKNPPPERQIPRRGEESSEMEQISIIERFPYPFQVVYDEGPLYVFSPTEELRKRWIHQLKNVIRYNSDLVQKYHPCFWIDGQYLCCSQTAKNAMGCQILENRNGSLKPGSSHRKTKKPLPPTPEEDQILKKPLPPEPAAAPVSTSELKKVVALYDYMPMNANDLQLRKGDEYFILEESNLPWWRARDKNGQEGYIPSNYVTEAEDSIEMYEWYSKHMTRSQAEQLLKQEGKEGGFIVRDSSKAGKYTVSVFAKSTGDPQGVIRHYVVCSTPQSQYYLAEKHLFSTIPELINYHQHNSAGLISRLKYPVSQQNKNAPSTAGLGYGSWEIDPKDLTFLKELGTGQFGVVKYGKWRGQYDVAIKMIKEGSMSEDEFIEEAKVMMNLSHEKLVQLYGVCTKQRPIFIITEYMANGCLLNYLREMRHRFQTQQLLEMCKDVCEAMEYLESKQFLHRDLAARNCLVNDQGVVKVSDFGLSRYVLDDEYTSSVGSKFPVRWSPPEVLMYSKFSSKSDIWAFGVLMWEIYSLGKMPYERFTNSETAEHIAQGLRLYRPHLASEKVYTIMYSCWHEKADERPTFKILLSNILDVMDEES
The subject of assay [2] is BTK mutants with kinase activity (Y545N, V416L, T474I, C481S+T474I) in Ramos BTK KO cells. In kind it is cell-based. As to conditions: variants with kinase activity vs wild type.

Structures are written as SMILES.

`COc1ccc(F)cc1C(=O)NCc1ccc(-c2nn([C@@H](C)C(F)(F)F)c(N)c2C(N)=O)cc1` [Pirtobrutinib]: the BOR result in assay [1] (3 patients with detectable BTK L528W at baseline) is “partial response, stable disease, and PD”; in assay [1] (6 patients with detectable BTK T474x at baseline) it was “PR (4), SD (1), and PD (1”. For the same compound, the “Median PFS (95%CI)” value in assay [1] (Patients with PD and longitudinal samples n=88) is reported as 10.3 months. In addition, the “patients who experienced PD on pirtobrutinib” value in assay [1] (overall population, median follow-up of 29 months, 139 patients) is given as 57%. In addition, the “median PFS” value in assay [1] (patients with baseline BTK T474x (standard and high sensitivity), 95% CI, 7.4-22.3) came to 9.2 months. In addition, at wild type BTK, the residence time is 336 min. The “sensitivity to inhibition in cellular BTK phosphorylation assays” value in assay [2] is on record as “less sensitive”.
